Reference: ChEMBL document CHEMBL3352586, “Pyridyl benzamides as a novel class of potent inhibitors for the kinetoplastid Trypanosoma brucei” (J Med Chem, 2014)
Values after ≈ are worked out from the molar mass of the structure shown.

Tests used:
[1] = test system: Liver microsome; test: Drug level in human liver microsomes treated with N-(4-chloropyridin-2-yl)-3-fluoro-2-methylbenzamide at 1 uM after 60 mins by LC-MS analysis in presence of NADPH; assay type: ADME; conditions: 1 h
[2] = Partition coefficient, log D of the compound at pH 7.4 by HPLC method; assay type: physicochemical; conditions: octanol/water
How it was run: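 Distribution coefficient at pH 7.4 was measured chromatographically.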

[3] = Kinetic solubility of the compound at 10 mg/ml at pH 2 by nephelometry; assay type: physicochemical; conditions: buffer, read-out: Kinetic_solubility
How it was run: (§1)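 Kinetic solubility was read by nephelometry at pH 2 and pH 6.5 and reported as μg/mL ranges.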

[4] = Kinetic solubility of the compound at 10 mg/ml at pH 6.5 by nephelometry; assay type: physicochemical; conditions: buffer, read-out: Kinetic_solubility; how it was run: as §1
[5] = Plasma protein binding in human […] by chromatographic method; assay type: ADME, cell-free; conditions: read-out: PPB (converted)
How it was run: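 Human plasma protein binding was estimated by a chromatographic method.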

[6] = test system: Liver microsome; test: Intrinsic clearance in human liver microsomes at 1 uM after 60 mins by LC-MS analysis; assay type: ADME; conditions: 1 h
How it was run: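 In vitro intrinsic clearance was measured in human liver microsomes and expressed per mg protein. A hepatic extraction ratio (E_H) was predicted from the in vitro data.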

[7] = Selectivity index, ratio of IC50 for rat L6 cells to IC50 for bloodstream form of Trypanosoma brucei rhodesiense STIB 900; assay type: toxicity, cell-based; conditions: read-out: Ratio IC50
How it was run: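 Bloodstream-form trypomastigotes of T. b. rhodesiense STIB 900 run with melarsoprol as reference drug. The counter-screen used the rat skeletal myoblast L-6 line, with podophyllotoxin as reference. The index is the L-6 IC50 divided by the parasite IC50.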

[8] = test system: Trypanosoma brucei brucei; test: Antimicrobial activity against bloodstream form of Trypanosoma brucei brucei 427 after 48 hrs by alamar blue assay; assay type: functional, organism-based; conditions: Trypanosoma brucei, 427, 48 h
[9] = Selectivity index, ratio of IC50 for HEK293 cells to IC50 for Trypanosoma brucei brucei 427; assay type: toxicity, cell-based; conditions: human, read-out: Ratio IC50
[10] = test system: Trypanosoma brucei rhodesiense; test: Antimicrobial activity against bloodstream form of Trypanosoma brucei rhodesiense STIB 900 after 70 hrs by alamar blue assay; assay type: functional, organism-based; conditions: STIB 900, 70 h
How it was run: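 Trypanosoma brucei rhodesiense STIB 900 bloodstream-form trypomastigotes, with melarsoprol as reference drug.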

[11] = test system: Leishmania donovani; test: Antimicrobial activity against amastigote form of Leishmania donovani MHOM/ET/67/L82 after 70 hrs by alamar blue assay; assay type: functional, organism-based; conditions: MHOM/ET/67/L82, 70 h
How it was run: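 Leishmania donovani MHOM-ET-67/L82 axenic amastigotes, with miltefosine as reference drug.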

[12] = test system: Plasmodium falciparum; test: Antimicrobial activity against erythrocytic stage of Plasmodium falciparum NF54 infected in human washed RBC assessed as [3H]-hypoxanthine incorporation incubated for 48 hrs prior to [3H]-hypoxanthine addition measured after 24 hrs by liquid scintillation counting analysis; assay type: functional, organism-based
[13] = test system: L6; test: Cytotoxicity against rat L6 cells after 70 hrs by alamar blue assay; assay type: cell-based; conditions: L6, 70 h
How it was run: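 Cytotoxicity on the rat skeletal myoblast L-6 strain, with podophyllotoxin as reference drug.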

[14] = test system: Trypanosoma cruzi; test: Antimicrobial activity against amastigote form of Trypanosoma cruzi Tulahuen C2C4 infected in rat L6 cells after 96 hrs by microscopic analysis; conditions: Tulahuen C2C4, L6, 96 h
[15] = test system: Liver microsome; test: Drug metabolism in human liver microsomes assessed as M+32 formation at 1 uM after 60 mins by LC-MS analysis in presence of NADPH/UDPGA; assay type: ADME; conditions: 1 h
[16] = test system: Liver microsome; test: Drug metabolism in human liver microsomes assessed as M-111 formation at 1 uM after 60 mins by LC-MS analysis in presence of NADPH; assay type: ADME; conditions: 1 h
[17] = test system: Trypanosoma brucei brucei; test: Trypanocidal activity against Trypanosoma brucei brucei after 24 hrs by hemocytometry relative to control; assay type: functional
How it was run: (§2)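 T.b. brucei parasites were seeded and held 24 h at 37 °C/5% CO₂. Compounds were diluted in DMEM and added to give the MIC, defined as the lowest concentration at the plateau (>95% activity) of the Alamar blue assay. Wells were viewed by microscope after 24, 48 and 72 h, and sampled wells were counted by hemocytometer. Percentage killed was taken against puromycin (1.15 μM) and 0.4% DMSO controls, in duplicate.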

[18] = test system: Trypanosoma brucei brucei; test: Trypanocidal activity against Trypanosoma brucei brucei after 48 hrs by hemocytometry relative to control; assay type: functional; how it was run: as §2
[19] = test system: Trypanosoma brucei brucei; test: Trypanocidal activity against Trypanosoma brucei brucei after 72 hrs by hemocytometry relative to control; assay type: functional; how it was run: as §2
[20] = test system: Liver microsome; test: Drug metabolism in human liver microsomes assessed as M+32 formation at 10 uM after 60 mins by LC-MS analysis in presence of NADPH; conditions: 1 h
[21] = test system: Liver microsome; test: Drug metabolism in human liver microsomes assessed as M+16 formation at 10 uM after 60 mins by LC-MS analysis in presence of NADPH; conditions: 1 h
[22] = test system: Liver microsome; test: Drug metabolism in human liver microsomes assessed as M+16 formation at 10 uM after 60 mins by LC-MS analysis in presence of NADPH/UDPGA; conditions: 1 h
[23] = test system: Liver microsome; test: Drug metabolism in human liver microsomes assessed as M+16(II) formation at 1 uM after 60 mins by LC-MS analysis in presence of NADPH/UDPGA; assay type: ADME; conditions: 1 h
[24] = test system: Liver microsome; test: Drug metabolism in human liver microsomes at 1 uM after 60 mins in absence of NADPH/UDPGA by LC-MS analysis; assay type: ADME; conditions: 1 h
[25] = test system: Trypanosoma brucei brucei; test: Antimicrobial activity against bloodstream form of Trypanosoma brucei brucei 427 at 10 uM after 48 hrs by alamar blue assay; assay type: functional; conditions: Trypanosoma brucei, 427, 48 h
[26] = test system: Liver microsome; test: Drug metabolism in human liver microsomes assessed as M-2 formation at 10 uM after 60 mins by LC-MS analysis in presence of NADPH; conditions: 1 h
[27] = test system: Liver microsome; test: Drug metabolism in human liver microsomes assessed as M+16(I) formation at 10 uM after 60 mins by LC-MS analysis in presence of NADPH; conditions: 1 h
[28] = test system: Liver microsome; test: Drug metabolism in human liver microsomes assessed as M+16(II) formation at 10 uM after 60 mins by LC-MS analysis in presence of NADPH; conditions: 1 h
[29] = test system: Liver microsome; test: Drug level in human liver microsomes treated with N-(5-fluoropyridin-2-yl)-2-methylbenzamide at 10 uM after 60 mins by LC-MS analysis in presence of NADPH; conditions: 1 h

Row | logD [2] | solubility kinetic [3] [µg/mL] | solubility kinetic [4] [µg/mL] | fraction unbound [5] | CLint [6] [µL/min/mg] | IC50 [8] [µM] | IC50 [10] [µM] | IC50 [12] [µM] | IC50 [14] [µM] | Structure (SMILES) | selectivity ratio [9] | IC50 [11] [µM] | IC50 [13] [µM] | Activity [17] [%] | Activity [18] [%] | Activity [19] [%] | other results
1 |  |  |  |  |  |  |  |  |  | Cc1c(F)cccc1C(N)=O |  |  |  |  |  |  | Drug metabolism [1]: metabolite_detected
2 | 3.2 | > 100 | > 100 | 0.119 | 97 | 1.1 | 0.045 | 48 | 100 | Cc1cc(Br)ccc1C(=O)Nc1ccccn1 | 60 | > 103 | 193 |  |  |  | selectivity ratio [7]: > 4000
3 | 3.4 | 25 (≈ 101 µM) | 12.5 (≈ 50.7 µM) | 0.134 | 128 | 2.1 | 0.61 | 88 | 168 | Cc1ccccc1C(=O)Nc1cc(Cl)ccn1 | > 38 | 168 | 224 |  |  |  | 
4 | 2.6 | 50 (≈ 217 µM) | 25 (≈ 109 µM) | 0.321 | 58 | 0.89 | 0.61 | 103 | 198 | Cc1c(F)cccc1C(=O)Nc1ccccn1 | 94 | > 131 | 310 |  |  |  | 
5 | 2.3 | 12.5 (≈ 47.2 µM) | 12.5 (≈ 47.2 µM) | 0.283 | 254 | 0.47 |  |  |  | Cc1c(F)cccc1C(=O)Nc1cc(Cl)ccn1 | 177 |  |  | 64.23 | 83.7 | 98.8 | Drug metabolism [15]: metabolite_detected; Drug metabolism [16]: metabolite_detected; Drug metabolism [20]: metabolite_detected; Drug metabolism [21]: metabolite_detected; Drug metabolism [22]: metabolite_detected
6 |  |  |  |  |  |  |  |  |  | COc1ccc(C[C@H](N)C(=O)N[C@H]2[C@@H](O)[C@H](n3cnc4c(N(C)C)ncnc43)O[C@@H]2CO)cc1 [PUROMYCIN] |  |  |  | 100 | 100 | 100 | 
7 | 2.8 | > 100 | 25 (≈ 110 µM) | 0.299 | 129 | 2.1 | 0.36 | 124 | 173 | Cc1ccnc(NC(=O)c2ccccc2C)c1 | > 37 | > 133 | 146 |  |  |  | 
8 | 2.7 | 25 (≈ 109 µM) | 25 (≈ 109 µM) | 0.44 | 43 |  |  |  |  | Cc1ccccc1C(=O)Nc1ccc(F)cn1 |  |  |  |  |  |  | Drug metabolism [23]: metabolite_detected; Drug metabolism [15]: metabolite_detected; Drug metabolism [24]: metabolite_notdetected; inhibition at 10 µM [25]: 33%; Drug metabolism [26]: metabolite_detected; Drug metabolism [20]: metabolite_detected; Drug metabolism [27]: metabolite_detected; Drug metabolism [28]: metabolite_detected
9 | 2.8 | 50 (≈ 201 µM) | 25 (≈ 101 µM) | 0.361 | 154 | 0.41 | 0.1 | 17 | 176 | Cc1c(C(=O)Nc2ccccn2)ccc(F)c1F | 205 | > 121 | 308 | 92 | 99.95 | 99.9 | 
10 |  |  |  |  |  |  |  |  |  | Cc1ccccc1C(=O)Nc1ccc(O)cn1 |  |  |  |  |  |  | Drug metabolism [29]: metabolite_detected
11 |  |  |  |  |  |  |  |  |  | N=C(N)c1ccc(OCCCCCOc2ccc(C(=N)N)cc2)cc1 [PENTAMIDINE] |  |  |  | 58.1 | 100 | 100 | 
12 |  |  |  |  |  |  |  |  |  | Cc1ccccc1C(=O)N(O)c1ccc(F)cn1 |  |  |  |  |  |  | Drug metabolism [29]: metabolite_detected
